ChEMBL document CHEMBL1124504, “Azido glycols: potent, low molecular weight renin inhibitors containing an unusual post scissile site residue” (J Med Chem, 1989)
≈ marks a conversion by molar mass, not a printed value.

Experiments:
[1] = target: T1, Renin (Homo sapiens, UniProt P00797); test: Inhibitory activity against purified human renal renin at pH 6.0
T1 sequence (P00797 whole entry): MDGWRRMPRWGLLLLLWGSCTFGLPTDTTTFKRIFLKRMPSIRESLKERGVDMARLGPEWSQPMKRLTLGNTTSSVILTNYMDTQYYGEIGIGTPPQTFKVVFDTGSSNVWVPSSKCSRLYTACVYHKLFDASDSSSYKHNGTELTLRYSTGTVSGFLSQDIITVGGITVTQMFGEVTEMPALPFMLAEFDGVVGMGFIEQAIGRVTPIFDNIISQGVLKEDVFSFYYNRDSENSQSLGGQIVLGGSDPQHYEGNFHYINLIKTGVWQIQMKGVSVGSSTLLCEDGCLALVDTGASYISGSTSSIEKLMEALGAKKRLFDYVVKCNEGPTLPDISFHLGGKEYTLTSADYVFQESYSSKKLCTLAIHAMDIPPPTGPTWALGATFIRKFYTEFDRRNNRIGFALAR

[2] = species on record: Rattus norvegicus; test: In vitro intestinal permeability in rats; format: ADME
Summary of the method: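 Rat jejunum removed after cervical dislocation, washed with balanced electrolyte solution at 4 °C. Central 30 cm mounted for recirculating luminal perfusion (30 mL) at 37 °C under 95% O2-5% CO2. Inhibitor added mucosally at 100 μM with 3H-PEG-900 baseline marker. Mucosal and serosal samples taken every 15 min for 150 min. Inhibitor measured by HPLC-UV and PEG by scintillation. P = J/ΔC from steady-state (45-120 min) regression, cm/h; mean ± SE, n = 2.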

[3] = Solubility in pH 6.5 buffer; format: physicochemical
Summary of the method: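 About 10 mg shaken in 1 mL 0.01 M phosphate buffer, pH 6.5, for 24 h at 37 °C. Suspension filtered through glass wool, diluted in mobile phase, and quantified by HPLC with detection at 214 nm; reported as mg/mL.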

[4] = tested on: Rattus norvegicus; test: Plasma levels in the portal blood vessel of rat after 10 min of administration of 10 mg/kg intraduodenally; format: functional, organism-based; set-up: dose 10 mg/kg
Summary of the method: (§1)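 Male Sprague-Dawley rats, fasted overnight, ≥150 g, under inactin (80 mg/kg ip), pylorus ligated. Carotid and portal vein catheterized. 10 mg/kg injected into the duodenum; paired blood drawn at 10 min. Plasma acetonitrile-precipitated, serially diluted, dried.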

[5] = tested on: Rattus norvegicus; test: Plasma levels in the systemic blood vessel of rat after 10 min of administration of 10 mg/kg intraduodenally; format: functional, organism-based; set-up: dose 10 mg/kg; summary of the method: as §1
[6] = target: T1, Renin; test: Inhibitory activity against human plasma renin at pH 7.4; format: cell-free
[7] = target: T1, Renin; test: Inhibitory activity against purified human renal renin at pH 6.0

CC(C)(C)OC(=O)N[C@@H](Cc1ccccc1)C(=O)N[C@@H](Cc1c[nH]cn1)C(=O)N[C@H](CC1CCCCC1)[C@H](O)[C@H](CO)CN=[N+]=[N-]
IC50 [1]: 10 nM

COc1ccc(C[C@H](NC(=O)N2CCOCC2)C(=O)N[C@@H](Cc2c[nH]cn2)C(=O)N[C@H](CC2CCCCC2)[C@H](O)[C@H](O)CN=[N+]=[N-])cc1
Permeability [2]: 4.25 cm (10e3*hr)-1 | solubility [3]: 1000 µg/mL (≈ 1490 µM) | Plasma level [4]: 230 ng/mL | Plasma level [5]: 15 ng/mL | IC50 [6]: 20 nM | IC50 [7]: 4 nM

CC(C)C(=O)N[C@@H](Cc1ccccc1)C(=O)N[C@@H](Cc1c[nH]cn1)C(=O)N[C@H](CC1CCCCC1)[C@H](O)[C@H](O)CN=[N+]=[N-]
solubility [3]: 13 µg/mL (≈ 21.8 µM) | IC50 [6]: 3.3 nM | IC50 [7]: 0.55 nM

[N-]=[N+]=NC[C@@H](O)[C@@H](O)[C@@H](CC1CCCCC1)NC(=O)[C@H](Cc1c[nH]cn1)NC(=O)[C@H](Cc1ccccc1)NC(=O)C1CCOCC1
solubility [3]: 23 µg/mL (≈ 36 µM) | IC50 [6]: 7.6 nM | IC50 [7]: 0.7 nM

CC(C)(C)OC(=O)N[C@@H](Cc1ccccc1)C(=O)N[C@@H](Cc1cnc[nH]1)C(=O)N[C@H](CC1CCCCC1)[C@H](O)[C@@H](CO)CN=[N+]=[N-]
IC50 [1]: 370 nM

CC(C)(C)OC(=O)N[C@@H](Cc1ccccc1)C(=O)N[C@@H](Cc1cnc[nH]1)C(=O)N[C@H](CC1CCCCC1)[C@H](O)CN=[N+]=[N-]
IC50 [1]: 7.5 nM

CC(C)(C)OC(=O)N[C@@H](Cc1ccccc1)C(=O)N[C@@H](Cc1c[nH]cn1)C(=O)N[C@H](CC1CCCCC1)[C@H](O)[C@H](O)CN=[N+]=[N-]
IC50 [6]: 9 nM | IC50 [1]: 0.4 nM | IC50 [7]: 0.4 nM

CC(C)(C)OC(=O)N[C@@H](Cc1ccccc1)C(=O)N[C@@H](Cc1c[nH]cn1)C(=O)N[C@H](CC1CCCCC1)[C@H](O)C(=O)CN=[N+]=[N-]
IC50 [1]: 5.4 nM

CC(C)(C)OC(=O)N[C@@H](Cc1ccccc1)C(=O)N[C@@H](Cc1cnc[nH]1)C(=O)N[C@H](CC1CCCCC1)[C@H](O)C(O)(CO)CN=[N+]=[N-] (stereo partly drawn)
IC50 [1]: 4.8 nM

COc1ccc(C[C@H](NC(=O)C(C)C)C(=O)N[C@@H](Cc2c[nH]cn2)C(=O)N[C@H](CC2CCCCC2)[C@H](O)[C@H](O)CN=[N+]=[N-])cc1
Plasma level [4]: 53 ng/mL | Plasma level [5]: 12 ng/mL

CC(C)(C)OC(=O)N[C@@H](Cc1ccccc1)C(=O)N[C@@H](Cc1c[nH]cn1)C(=O)N[C@H](CC1CCCCC1)[C@H](O)CCN=[N+]=[N-]
IC50 [1]: 20 nM

Cn1c(=O)c2[nH]cnc2n(C)c1=O.O [THEOPHYLLINE]
Permeability [2]: 22.35 cm (10e3*hr)-1

COc1ccc(C[C@H](NC(=O)C(C)C)C(=O)N[C@@H](Cc2cnc[nH]2)C(=O)N[C@H](CC2CCCCC2)[C@H](O)[C@H](O)CN=[N+]=[N-])cc1
Permeability [2]: 0.79 cm (10e3*hr)-1 | solubility [3]: 29 µg/mL (≈ 46.3 µM) | IC50 [6]: 10 nM | IC50 [7]: 2 nM

[N-]=[N+]=NC[C@@H](O)[C@@H](O)[C@@H](CC1CCCCC1)NC(=O)[C@H](Cc1cnc[nH]1)NC(=O)[C@H](Cc1ccccc1)NC(=O)N1CCOCC1
solubility [3]: 2600 µg/mL (≈ 4060 µM) | IC50 [6]: 2.4 nM | IC50 [7]: 0.67 nM

CC(C)(C)OC(=O)N[C@@H](Cc1ccccc1)C(=O)N[C@@H](Cc1c[nH]cn1)C(=O)N[C@H](CC1CCCCC1)[C@H](O)[C@@H](O)CN=[N+]=[N-]
IC50 [1]: 26 nM

C=C(CN=[N+]=[N-])[C@@H](O)[C@@H](CC1CCCCC1)NC(=O)[C@H](Cc1c[nH]cn1)NC(=O)[C@H](Cc1ccccc1)NC(=O)OC(C)(C)C
IC50 [1]: 55 nM
